Source: PubChem
This is a sample that favours compounds with a hit; in the whole collection about 2% have one here.
STAT1 blocker: reduces IFN-gamma driven STAT1 reporter signal; NIH 3T3 STAT1-luciferase reporter, luminescence; inhibition, % at 5.5 µM; 0.35% of 200,000 active; AID 920;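 active means inhibition above a set limit, the mean inhibition across all tested compounds plus 3 SD, cut at about 34% in these data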;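 further: 0% = IFN-gamma with DMSO and 100% = IFN-gamma with 300 µM nifuroxazide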
STAT3 inh: STAT3 signaling inhibition; U3A cells, IL-6 STAT3-luciferase reporter, luminescence; host cell line lacks STAT1; inhibition, % at 5.5 µM; 0.89% of 190,000 active; AID 862;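 active means inhibition above the mean inhibition across all screened compounds plus 3 SD, cut at about 44% in these data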;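 further: 0% = DMSO only wells and 100% = 100 µM nifuroxazide control wells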
HSP90 refold inh: blocks HSP90-mediated luciferase refolding in reticulocyte lysate; Rabbit reticulocyte lysate, luciferase refolding luminescence, 3 h; inhibition, % at 5.6 µM; 0.91% of 290,000 active;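 active means inhibition above the screen-wide mean plus 3 SD, computed separately per campaign, cut at about 16% in these data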;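 further: 0% = DMSO wells and 100% = 60 µM geldanamycin wells; inhibitors lower the luminescence because luciferase stays unfolded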
STAT3 activator: increases IL-6 driven STAT3 reporter signal; U3A cells, IL-6 STAT3-luciferase reporter, luminescence; 100% = signal with IL-6 EC80 alone; activation (% of control), % at 5.6 µM; 0.91% of 190,000 active; AID 871;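 active means activation above the screen-wide mean of compound activation plus 3 SD, cut at about 130% in these data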;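 further: 0% = background luminescence of wells with medium and substrate only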
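Assay system – human STAT1-deficient U3A cells with stable STAT3-luciferase reporter · Also added – IL-6 (33 ng/mL) · Schedule – compound 1 h, then IL-6 6 h at 37 °C · Technique – reporter luminescence signal · Evaluation – % activation versus median of IL-6-stimulated wells · Benchmarks – IL-6-only wells as 100% reference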
HSP90 confirm: confirmation of HSP90 inhibitors; shares compounds with HSP90 refold inh; inhibition, % at 5.9 µM; rabbit reticulocyte lysate, luciferase refolding luminescence, 3 h; 64% of 2,300 active; in the data active means inhibition above about 18%;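 further: 0% = vehicle wells and 100% = reference inhibitor wells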
luciferase ctr: counter-screen for HSP90 inhibitors: inhibitors of firefly luciferase | shares compounds with HSP90 refold inh | purified native firefly luciferase, luminescence | inhibition, % at 5.9 µM | 48% of 2,300 active;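 active means inhibition above the mean inhibition of all tested sample wells plus 3 SD, cut at about 10% in these data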;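 further: 0% = DMSO with luciferase and 100% = wells lacking luciferase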
Target sequence (P08659 whole entry, looked up): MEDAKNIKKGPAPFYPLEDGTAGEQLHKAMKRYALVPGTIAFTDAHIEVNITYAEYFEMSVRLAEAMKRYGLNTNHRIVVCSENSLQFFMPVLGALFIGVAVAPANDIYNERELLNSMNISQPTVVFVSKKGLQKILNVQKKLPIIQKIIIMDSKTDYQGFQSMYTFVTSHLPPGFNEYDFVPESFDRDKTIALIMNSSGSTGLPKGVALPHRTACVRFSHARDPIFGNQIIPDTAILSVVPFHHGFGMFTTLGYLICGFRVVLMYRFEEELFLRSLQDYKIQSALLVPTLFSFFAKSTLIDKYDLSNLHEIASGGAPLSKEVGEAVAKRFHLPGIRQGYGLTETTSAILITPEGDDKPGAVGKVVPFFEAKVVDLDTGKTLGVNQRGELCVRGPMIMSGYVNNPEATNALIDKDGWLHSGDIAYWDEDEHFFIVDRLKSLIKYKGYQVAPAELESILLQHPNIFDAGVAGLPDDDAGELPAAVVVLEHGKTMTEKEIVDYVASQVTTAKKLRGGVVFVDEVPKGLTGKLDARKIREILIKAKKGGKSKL
Numbers without * were called inactive; / = no result shown.

SMILES | STAT1 blocker | STAT3 inh | HSP90 refold inh | STAT3 activator | HSP90 confirm | luciferase ctr
CN(C(=O)CSc1nc(-c2ccccc2)cn1N)C(c1ccccc1)c1ccccc1 | -9 | -3 | 18* | 103 | -1 | -6
COc1cc(SC)ccc1C(=O)Nc1ccc(Cl)cn1 | 80* | 100* | 26* | 18 | 90* | 84*
CCc1cc(C(=O)Nc2ncccc2O)sc1C | / | / | 43* | / | 53* | 43*
Cc1ccc(CSCC(Nc2ccc(C(=O)O)cc2[N+](=O)[O-])C(=O)O)cc1 (configuration not stated) | 0 | 4 | 25* | 101 | -3 | -5
COc1ccc(/C=C/C(=O)Nc2ccccc2C(=O)O)cc1OC | -25 | 27 | 72* | 78 | 55* | 52*
CC(=O)N1c2ccccc2Oc2cc3ccccc3cc21 | 8 | -14 | 21* | 112 | 47* | -13
Cc1ccc(NC(=O)C2CCCN(C(=O)NCc3ccccc3)C2)c(C)c1 (configuration not stated) | / | / | -3 | / | / | /
O=[N+]([O-])c1nn(-c2ccc3c(c2)OCCO3)n(O)c1=NC1CCCCC1 | -11 | -3 | 1 | 109 | / | /
CCOC(=O)c1ccc(Oc2c(C)oc3cc(OS(C)(=O)=O)ccc3c2=O)cc1 | -6 | -2 | -3 | 104 | / | /
O=C(O)c1ccc(N/N=C/c2ccc(-c3ccc(Cl)cc3Cl)o2)cc1 | / | / | 56* | / | -7 | -30
Cc1ccc2c(c1)N(CC(=O)Nc1ccccc1F)C(=O)CO2 | / | / | 22* | / | -3 | -7
Cn1nc(-c2ccc(Cl)cc2)c2cc(C(=O)N3CCCC3)sc21 | 28 | -4 | 2 | 107 | / | /
S=C(Nc1cccnc1)Nc1ccccc1Br | -4 | 9 | 26* | 97 | -10 | -11
O=C(C1CC(=O)N(c2ccccc2)C1)N1CCN(c2ccc(F)cc2)CC1 (configuration not stated) | / | / | 4 | / | / | /
CCOc1ccc(OCc2ccc(C(=O)O)o2)cc1 | 7 | 35 | 90* | 76 | 92* | 60*
NC(=S)n1[nH]c(-c2ccc([N+](=O)[O-])cc2)c(N=Nc2ccccc2[N+](=O)[O-])c1=O | -2 | 10 | 3 | 93 | / | /
CCOc1ccc(CNC(=O)CCC(=O)n2ncc3ccc(Cl)cc32)cc1 | / | / | -1 | / | / | /
O=C(C1=C[C@H](c2csc3ccccc23)C[C@H](OCCCCO)O1)N1CCN(Cc2ccc3c(c2)OCO3)CC1 | 7 | / | 19* | / | -6 | -13
CCCc1nc2c(=O)n(C)c(=O)nc-2n(C)n1 | 93* | 94* | 75* | 20 | 83* | 85*
COCCCN=C1NN=C(c2cc(C)n(-c3ccccc3)c2C)CS1 | -12 | -13 | -5 | 121 | / | /
Clc1cccc(Cl)c1/C=C/c1nc2ccccc2[nH]1 | -47 | -23 | 3 | 128 | / | /
COc1ccc(-c2nnnn2C)cc1S(=O)(=O)Nc1ccc(C)cc1C | / | / | -1 | / | / | /
Cc1ccc(C)c2sc(N)nc12 | 5 | 15 | 3 | 89 | / | /
Cc1c(C)c2ccc(OCC(=O)N(C)C)c(C)c2oc1=O | -9 | 7 | -2 | 96 | / | /
CCc1ccc(S(=O)(=O)/N=C2\C=C(Nc3ccc(C(=O)O)cc3)C(=O)c3ccccc32)cc1 | / | / | 93* | / | 96* | -3
SMILES | STAT1 blocker | STAT3 inh | HSP90 refold inh | STAT3 activator | HSP90 confirm | luciferase ctr
COc1nc(C)cc(C)c1S(=O)(=O)c1ccccc1 | / | / | 18* | / | -6 | -8
Cc1cnc(NC(=O)c2cc3c(s2)CCCC3)s1 | 42* | 74* | 43* | 38 | 66* | 64*
CCCc1ccc(C(=O)O/N=C(\N)c2ccccn2)cc1 | / | / | 78* | / | 75* | 89*
COc1ccccc1N1CCN(/N=C/c2ccc(C(=O)O)cc2)CC1 | / | / | 46* | / | 60* | 39*
COc1ccc(N2C(=O)CC(NCCNc3ccc([N+](=O)[O-])cn3)C2=O)cc1 (configuration not stated) | 3 | 20 | -7 | 86 | / | /
COCCNC(=O)c1cnn2c(C(F)(F)F)cc(-c3ccc(C)cc3)nc12 | -3 | 12 | -2 | 94 | / | /
CCOC(=O)c1[nH]c(C)c(/C(O)=C2\C(=O)C(=O)N(CCCN3CCOCC3)C2c2cccs2)c1C (configuration not stated) | / | / | -4 | / | / | /
CC(C)(C)C(=O)N/C(N)=N/c1nc2ccccc2o1 | / | / | 4 | / | / | /
CC(C)(C)c1ccc(-c2conc2N)cc1 | -32 | 4 | 69* | 98 | -5 | -14
CCN(CC(=O)Nc1ccc(NC(C)=O)cc1)C(=O)Cc1ccc(Cl)c(Cl)c1 | / | / | 6 | / | / | /
O=C(N/N=C/c1cccs1)c1n[nH]c2c1CCCC2 | / | / | 36* | / | 77* | 71*
Nc1n[nH]c(N)c1N=Nc1ccc2c(c1)OCO2 | -34 | 3 | 4 | 99 | / | /
c1ccc(CCn2nnnc2CN2CCCc3ccccc32)cc1 | -4 | -35 | -1 | 128 | / | /
COc1ccc(C2=NN(c3ccccc3)C(=O)/C2=C\c2ccc(O)c(OC)c2)cc1 | -4 | -2 | 25* | 110 | -10 | -5
Nc1ccc(Cc2ccc(N)c(O)c2)cc1O | -3 | 8 | 24* | 94 | 14 | -6
COc1cccc(C2c3[nH]c4ccccc4c3CCN2Cc2cnn(C)c2)c1 (configuration not stated) | / | / | 0 | / | / | /
O=C(COc1ccc(Cl)cc1Cl)NC(=O)N1CCCCC1 | -25 | 5 | 28* | 98 | 37* | 31*
Cc1ccc(C)c(N(CC(=O)NCc2ccco2)C(=O)CNS(=O)(=O)c2ccccc2)c1 | / | / | -3 | / | / | /
O=C(CN(C(=O)Cn1nnc(-c2ccc(F)cc2)n1)c1cccc(F)c1)NC1CCCC1 | / | / | 0 | / | / | /
O=C(CNc1c(Br)cc(Br)cc1Br)NN=C1CCCCC1 | 4 | 8 | 1 | 95 | / | /
COc1ccc(N2CCC(CNC(=S)Nc3cccc(OC)c3)C2)cc1 (configuration not stated) | 0 | 8 | 18* | 92 | 0 | -10
CC(C)(C)C(=O)Nc1ccc(N=Nc2ccccc2)cc1 | 67* | 88* | 71* | 28 | 79* | 74*
Cc1ccc2c(c1)COc1c3ccc(C(=O)O)cc3nn1-2 | / | / | 96* | / | 94* | 79*
COCCCN=C1NN=C(c2cc(C)n(Cc3ccccc3Cl)c2C)CS1 | -9 | -9 | 21* | 113 | 48* | 23*
Cc1ccc(-c2onc3ccc(C(=O)/C=C/N(C)C)cc23)cc1 | / | / | 61* | / | -9 | -21
SMILES | STAT1 blocker | STAT3 inh | HSP90 refold inh | STAT3 activator | HSP90 confirm | luciferase ctr
Cc1cc(C)nc(NC(=NCCc2c[nH]c3ccccc23)NC(=O)Nc2ccc(Cl)cc2)n1 | 10 | 8 | 1 | 95 | / | /
Cc1ccc(-c2nc(-c3ccncc3)no2)cc1C | / | / | 21* | / | 29* | 25*
CCOc1ccc(N2C(=O)CC(NCCNc3ccc([N+](=O)[O-])cn3)C2=O)cc1 (configuration not stated) | 0 | 4 | 24* | 100 | -8 | -10
CC(O)CNc1ncnc2cc(-c3ccc(F)cc3)sc12 (configuration not stated) | / | / | 2 | / | / | /
COc1cccc(CNC(=O)N2CCN(S(=O)(=O)c3ccc(Cl)cc3)CC2)c1 | / | / | -3 | / | / | /
O=C(O)c1cc(N/N=C/c2ccc3c(c2)OCCO3)ccc1Cl | 48* | -28 | 39* | 120 | 87* | 82*
Cc1cccc(C(=O)Nc2nc(C)c(C(=O)Nc3ccc4c(c3)CCC4)s2)c1 | -19 | -12 | 80* | 111 | 83* | 15*
O=C(O)Cc1sc(N/N=C\c2ccccc2)nc1-c1ccccc1 | -8 | 7 | -1 | 97 | / | /
Cc1ccc(C(=O)N(CC(=O)NC2CCCC2)c2ccccc2Cl)s1 | / | / | 3 | / | / | /
O=C(NC(=O)c1ccccc1)Nc1ccccn1 | / | / | 74* | / | 93* | 86*
Cc1ccccc1S(=O)(=O)N1CCN(C)CC1 | / | / | 3 | / | / | /
COc1ccc(NC(=O)c2cccc([N+](=O)[O-])c2)cc1 | -20 | 21 | 4 | 84 | / | /
